Laboratory results reported in ChEMBL document CHEMBL3244036, “Inhibition of beef-brain and dog-heart (Na+ + k+) activated adenosine triphosphatase by carbon-3 branched cardenolides” (J Med Chem, 1978).

What was measured:
Bos taurus [1] = organism: Bos taurus; assay: Inhibition of beef-brain Na(+)/K(+) ATPase assessed as oxidation of NADH using ATP substrate preincubated for 5 mins
Outline: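 Microsomal enzyme from frozen, partially thawed beef brain. Pyruvate kinase/lactate dehydrogenase-coupled system with inhibitor (in water, or DMSO made up with water) preincubated 5 min before adding ATP. NADH oxidation followed photometrically. Final volume 2.95 mL. At least four roughly log-equidistant concentrations, each in duplicate or triplicate. IC50 from linear regression of % inhibition against log concentration.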

Canis lupus familiaris = organism: Canis lupus familiaris; assay: Inhibition of dog-heart microsomal Na(+)/K(+) ATPase using ATP substrate
Outline: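 Microsomal enzyme from frozen dog heart in Tris-HCl pH 7.4 containing MgCl2, KCl and NaCl. Preincubated with inhibitor for 5 min, then pyruvate kinase, lactate dehydrogenase, phosphoenolpyruvate and NADH added. Reaction started with ATP; NADH oxidation read photometrically. At least four log-spaced concentrations, each in duplicate or triplicate. Linear regression of % inhibition against log concentration.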

Bos taurus [2] = organism: Bos taurus; assay: Inhibition of beef-brain Na(+)/K(+) ATPase assessed as oxidation of NADH using ATP substrate at 5 uM preincubated for 5 mins relative to digitoxigenin

SMILES	ID50 (Bos taurus [1]) [µmol]	ID50 (Canis lupus familiaris) [µmol]	fold change (FC) (Bos taurus [2])
C[C@]1(O)CC[C@@]2(C)[C@H](CC[C@@H]3[C@@H]2CC[C@]2(C)[C@@H](C4=CC(=O)OC4)CC[C@]32O)C1	0.92	0.32	100
C[C@]12CC[C@](O)(CC(O)CO)C[C@H]1CC[C@@H]1[C@@H]2CC[C@]2(C)[C@@H](C3=CC(=O)OC3)CC[C@]12O (some centres not stated)	2.34		
C[C@]12CC[C@@](O)(C3CO3)C[C@H]1CC[C@@H]1[C@@H]2CC[C@]2(C)[C@@H](C3=CC(=O)OC3)CC[C@]12O (some centres not stated)	2.03	1.1	100
CC[C@@]1(O)CC[C@@]2(C)[C@H](CC[C@@H]3[C@@H]2CC[C@]2(C)[C@@H](C4=CC(=O)OC4)CC[C@]32O)C1	6.4		
C[C@]12CC[C@H](O)C[C@H]1CC[C@@H]1[C@@H]2CC[C@]2(C)[C@@H](C3=CC(=O)OC3)CC[C@]12O	0.096	0.035	
C[C@]12CC[C@](O)(C3CO3)C[C@H]1CC[C@@H]1[C@@H]2CC[C@]2(C)[C@@H](C3=CC(=O)OC3)CC[C@]12O (some centres not stated)	3.17		
C=C[C@]1(O)CC[C@@]2(C)[C@H](CC[C@@H]3[C@@H]2CC[C@]2(C)[C@@H](C4=CC(=O)OC4)CC[C@]32O)C1	0.31	0.092	100
C[C@]12CC[C@@](O)(c3ccccc3)C[C@H]1CC[C@@H]1[C@@H]2CC[C@]2(C)[C@@H](C3=CC(=O)OC3)CC[C@]12O	2.11	0.6	100
C=C[C@@]1(O)CC[C@@]2(C)[C@H](CC[C@@H]3[C@@H]2CC[C@]2(C)[C@@H](C4=CC(=O)OC4)CC[C@]32O)C1	6.68		
C[C@]12CC[C@@]3(CO3)C[C@H]1CC[C@@H]1[C@@H]2CC[C@]2(C)[C@@H](C3=CC(=O)OC3)CC[C@]12O	0.71	0.275	100
C=CC[C@]1(O)CC[C@@]2(C)[C@H](CC[C@@H]3[C@@H]2CC[C@]2(C)[C@@H](C4=CC(=O)OC4)CC[C@]32O)C1	1.25	0.55	100
C[C@]12CC[C@](O)(c3ccccc3)C[C@H]1CC[C@@H]1[C@@H]2CC[C@]2(C)[C@@H](C3=CC(=O)OC3)CC[C@]12O	5.81		
C[C@]12CC[C@](O)(C(O)CO)C[C@H]1CC[C@@H]1[C@@H]2CC[C@]2(C)[C@@H](C3=CC(=O)OC3)CC[C@]12O (some centres not stated)	1.7		
C#C[C@@]1(O)CC[C@@]2(C)[C@H](CC[C@@H]3[C@@H]2CC[C@]2(C)[C@@H](C4=CC(=O)OC4)CC[C@]32O)C1	2.11		
C[C@]12CC[C@@](O)(C(O)CO)C[C@H]1CC[C@@H]1[C@@H]2CC[C@]2(C)[C@@H](C3=CC(=O)OC3)CC[C@]12O (some centres not stated)	15.4	7.8	100
C[C@]12CC[C@@H](O)C[C@H]1CC[C@@H]1[C@@H]2CC[C@]2(C)[C@@H](C3=CC(=O)OC3)CC[C@]12O	1.17		
C=CC[C@@]1(O)CC[C@@]2(C)[C@H](CC[C@@H]3[C@@H]2CC[C@]2(C)[C@@H](C4=CC(=O)OC4)CC[C@]32O)C1	5.81		
C[C@]12CC[C@@](O)(CC(O)CO)C[C@H]1CC[C@@H]1[C@@H]2CC[C@]2(C)[C@@H](C3=CC(=O)OC3)CC[C@]12O (some centres not stated)	7.66	4.44	100
C[C@]12CC[C@]3(CO3)C[C@H]1CC[C@@H]1[C@@H]2CC[C@]2(C)[C@@H](C3=CC(=O)OC3)CC[C@]12O	0.74		
C#C[C@]1(O)CC[C@@]2(C)[C@H](CC[C@@H]3[C@@H]2CC[C@]2(C)[C@@H](C4=CC(=O)OC4)CC[C@]32O)C1	0.25	0.12	100
C[C@]12CC[C@@](O)(CC3CO3)C[C@H]1CC[C@@H]1[C@@H]2CC[C@]2(C)[C@@H](C3=CC(=O)OC3)CC[C@]12O (some centres not stated)	3.65	1.69	100
C[C@]12CC[C@](O)(CC3CO3)C[C@H]1CC[C@@H]1[C@@H]2CC[C@]2(C)[C@@H](C3=CC(=O)OC3)CC[C@]12O (some centres not stated)	4.06		
C[C@@]1(O)CC[C@@]2(C)[C@H](CC[C@@H]3[C@@H]2CC[C@]2(C)[C@@H](C4=CC(=O)OC4)CC[C@]32O)C1	11.4		
CC[C@]1(O)CC[C@@]2(C)[C@H](CC[C@@H]3[C@@H]2CC[C@]2(C)[C@@H](C4=CC(=O)OC4)CC[C@]32O)C1	2.15	0.73	100
